Reference: ChEMBL document CHEMBL1124024, “Crystal structures and pharmacologic activities of 1,4-dihydropyridine calcium channel antagonists of the isobutyl methyl 2,6-dimethyl-4-(substituted phenyl)-1,4-dihydropyridine-3,5-dicarboxylate (nisoldipine) series” (J Med Chem, 1988)

Legend:
[1] = target: Voltage-gated L-type calcium channel (Cavia porcellus); assay: Inhibition of [3H]nitrendipine binding to guinea pig ileal longitudinal smooth muscle
Cavia porcellus = organism: Cavia porcellus; assay: Inhibition of tonic (slow) component of K+ depolarization response in guinea pig ileal longitudinal smooth muscle; type: functional; conditions: Muscle tissue
Procedure, shortened: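 Longitudinal strips of terminal ileum from male guinea pigs (300-500 g) held in aerated physiologic saline under 500 mg resting tension, with isotonic recording. A control maximal response to 80 mM KCl depolarizing saline was taken, followed by washout and 30-min re-equilibration. Antagonist was then equilibrated for 30 min and the K+ response measured again. One concentration per tissue; contraction read in mm from baseline.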

| SMILES | IC50 [1] [nM] | IC50 (Cavia porcellus) [nM] |
| --- | --- | --- |
| CO/C(O)=C1\C(C)=NC(C)=C(C(=O)OCC(C)C)C1c1cccc(OC)c1 (configuration not stated) | 2.3 | 7.1 |
| CO/C(O)=C1\C(C)=NC(C)=C(C(=O)OCC(C)C)C1c1ccccc1 (configuration not stated) | 0.25 | 3.3 |
| CO/C(O)=C1\C(C)=NC(C)=C(C(=O)OCC(C)C)C1c1ccc(Cl)cc1 (configuration not stated) | 2.8 | 27 |
| CO/C(O)=C1\C(C)=NC(C)=C(C(=O)OCC(C)C)C1c1ccc(F)cc1 (configuration not stated) | 1.5 | 6.8 |
| CO/C(O)=C1\C(C)=NC(C)=C(C(=O)OCC(C)C)C1c1cccc(C(F)(F)F)c1 (configuration not stated) | 0.14 | 15 |

These reach a lower IC50 (Cavia porcellus). Values come first.

| IC50 [1] [nM] | IC50 (Cavia porcellus) [nM] | SMILES |
| --- | --- | --- |
| 0.027 | 2.1 | CO/C(O)=C1\C(C)=NC(C)=C(C(=O)OCC(C)C)C1c1ccccc1C(F)(F)F (configuration not stated) |
| 0.0081 | 0.59 | CO/C(O)=C1\C(C)=NC(C)=C(C(=O)OCC(C)C)C1c1cccc([N+](=O)[O-])c1 (configuration not stated) |
| 0.013 | 0.27 | CO/C(O)=C1\C(C)=NC(C)=C(C(=O)OCC(C)C)C1c1cccc(C#N)c1 (configuration not stated) |
|  | 0.22 | CO/C(O)=C1\C(C)=NC(C)=C(C(=O)OCC(C)C)C1c1ccccc1[N+](=O)[O-] (configuration not stated) |
